Assay results: ChEMBL document CHEMBL3526041, “Absorption, metabolism and excretion of [(14)C]mirabegron (YM178), a potent and selective β(3)-adrenoceptor agonist, after oral administration to healthy male volunteers” (Drug Metab Dispos, 2012)
Values belong to the compound of their own block, whether it stands above or below them.

What was measured:
[1] = Drug recovery in healthy human urine treated with [14C]mirabegron at 160 mg, po as single dose measured up to 48 hrs; type: ADME, organism-based; design: dosed compound name [14C]Mirabegron; settings: in vivo
How it was run: (§1)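 Urine was collected at 0–6, 6–12, 12–24 and 24–48 h after a single oral 160 mg [14C]mirabegron dose in four men, with dichlorvos added. Samples underwent solid-phase extraction and radio-HPLC (C18, 40°C), with eluate fractions counted by scintillation. Each peak, as a percentage of eluted radioactivity, was converted to % of dose without recovery correction; mean ± S.D.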

Plasma [2] = assay: Drug recovery in healthy human plasma treated with [14C]mirabegron at 160 mg, po as single dose measured at 2 hrs; type: ADME, organism-based; design: dosed compound name [14C]Mirabegron; settings: in vivo
How it was run: (§2)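 Plasma taken at 2, 4, 8 and 12 h from the four subjects was pooled at each time point, with dichlorvos added. Pools underwent solid-phase extraction, then HPLC with fractions counted by low-level liquid scintillation. Each peak is expressed as % of the radioactivity injected onto HPLC.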

Plasma [3] = assay: Drug recovery in healthy human plasma treated with [14C]mirabegron at 160 mg, po as single dose measured at 4 hrs; type: ADME, organism-based; design: dosed compound name [14C]Mirabegron; settings: in vivo; how it was run: as §2
Plasma [4] = assay: Drug recovery in healthy human plasma treated with [14C]mirabegron at 160 mg, po as single dose measured at 8 hrs; type: ADME, organism-based; design: dosed compound name [14C]Mirabegron; settings: in vivo; how it was run: as §2
Plasma [5] = assay: Drug recovery in healthy human plasma treated with [14C]mirabegron at 160 mg, po as single dose measured at 12 hrs; type: ADME, organism-based; design: dosed compound name [14C]Mirabegron; settings: in vivo; how it was run: as §2
[6] = Tmax in healthy human plasma at 160 mg, po as single dose; type: ADME, organism-based; design: dosed compound name [14C]Mirabegron
How it was run: (§3)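 Four healthy men fasted overnight, then took one oral dose of 160 mg mirabegron containing 1.85 MBq [14C]mirabegron, dissolved in 20 mM sodium citrate pH 4.5. Blood was drawn into lithium heparin tubes from 0 to 168 h. Total radioactivity in whole blood and plasma was counted by liquid scintillation. Unchanged drug in plasma was measured by validated LC-MS/MS (1–500 ng/ml). Parameters were derived noncompartmentally; values are mean ± S.D., n=4.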

[7] = Cmax in healthy human plasma at 160 mg, po as single dose; type: ADME, organism-based; design: dose 160 mg, route oral, dosed compound name [14C]Mirabegron; how it was run: as §3
[8] = AUC (infinity) in healthy human plasma at 160 mg, po as single dose; type: ADME, organism-based; design: dose 160 mg, route oral, time infinity, dosed compound name [14C]Mirabegron; how it was run: as §3
[9] = Terminal elimination phase half life in healthy human plasma at 160 mg, po as single dose; type: ADME, organism-based; design: dosed compound name [14C]Mirabegron; settings: read-out: beta t1/2 (converted); how it was run: as §3
[10] = Terminal elimination phase half life in healthy human urine at 160 mg, po as single dose; type: ADME, organism-based; design: dosed compound name [14C]Mirabegron; settings: read-out: beta t1/2 (converted)
How it was run: (§4)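 Same single oral 160 mg [14C]mirabegron solution in four fasted healthy men. Urine was collected over 0–6, 6–12 and 12–24 h, then in 24-h intervals to 408 h. Radioactivity was measured by scintillation counting. Unchanged drug was measured by LC-MS/MS (2–1000 ng/ml). Half-life came from log-linear regression of the terminal phase, and renal clearance was also calculated.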

[11] = Apparent oral clearance in healthy human plasma at 160 mg, po as single dose; type: ADME, organism-based; design: dosed compound name [14C]Mirabegron; how it was run: as §3
[12] = Apparent volume of distribution during terminal phase in healthy human plasma at 160 mg, po as single dose; type: ADME, organism-based; design: dosed compound name [14C]Mirabegron; settings: read-out: Vz/F; how it was run: as §3
[13] = Renal clearance in healthy human plasma at 160 mg, po as single dose; type: ADME, organism-based, Kidney; design: dosed compound name [14C]Mirabegron; how it was run: as §4
[14] = Drug recovery in healthy human urine at 160 mg, po as single dose measured up to 408 hrs; type: ADME, organism-based; design: dosed compound name [14C]Mirabegron; settings: read-out: Compound recovery
How it was run: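 One oral dose of 160 mg [14C]mirabegron (1.85 MBq) given as a solution to four healthy men. Urine and feces were collected to 408 h; feces were homogenized and combusted. Expired air was trapped in hyamine hydroxide at set times to 96 h. All samples were counted by liquid scintillation. Cumulative excretion is given as % of administered radioactivity, mean ± S.D., n=4.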

[15] = Drug recovery in healthy human urine at 160 mg, po as single dose measured up to 48 hrs; type: ADME, organism-based; design: dosed compound name [14C]Mirabegron; settings: read-out: Compound recovery; how it was run: as §1
Plasma [16] = assay: Drug recovery in healthy human plasma at 160 mg, po as single dose measured at 2 hrs; type: ADME, organism-based; design: dosed compound name [14C]Mirabegron; settings: in vivo; how it was run: as §2
Plasma [17] = assay: Drug recovery in healthy human plasma at 160 mg, po as single dose measured at 4 hrs; type: ADME, organism-based; design: dosed compound name [14C]Mirabegron; settings: in vivo; how it was run: as §2
Plasma [18] = assay: Drug recovery in healthy human plasma at 160 mg, po as single dose measured at 8 hrs; type: ADME, organism-based; design: dosed compound name [14C]Mirabegron; settings: in vivo; how it was run: as §2
Plasma [19] = assay: Drug recovery in healthy human plasma at 160 mg, po as single dose measured at 12 hrs; type: ADME, organism-based; design: dosed compound name [14C]Mirabegron; settings: in vivo; how it was run: as §2
[20] = Absolute oral bioavailability in rat at 10 mg/kg; type: ADME, organism-based; design: dosed compound name [14C]Mirabegron; settings: in vivo
[21] = Absolute oral bioavailability in rat at 30 mg/kg; type: ADME, organism-based; design: dosed compound name [14C]Mirabegron; settings: in vivo
[22] = Absolute oral bioavailability in dog at 0.25 mg/kg; type: ADME, organism-based, Canis lupus familiaris; design: dosed compound name [14C]Mirabegron; settings: in vivo
[23] = Absolute oral bioavailability in dog at 0.5 mg/kg; type: ADME, organism-based, Canis lupus familiaris; design: dosed compound name [14C]Mirabegron; settings: in vivo
[24] = Absolute oral bioavailability in dog at 1 mg/kg; type: ADME, organism-based, Canis lupus familiaris; design: dosed compound name [14C]Mirabegron; settings: in vivo
[25] = Absolute oral bioavailability in rat at 3 mg/kg; type: ADME, organism-based; design: dosed compound name [14C]Mirabegron; settings: in vivo

Compound recovery [1]: 0.6%
Compound recovery (Plasma [2]): Below limit of detection
Compound recovery (Plasma [3]): Below limit of detection
Compound recovery (Plasma [4]): Below limit of detection
Compound recovery (Plasma [5]): Below limit of detection
SMILES: CC(=O)Nc1ccc(CC(=O)O)cc1 [ACTARIT]

Compound recovery [1]: 1.7%
Compound recovery (Plasma [2]): 3.3%
Compound recovery (Plasma [3]): 4.3%
Compound recovery (Plasma [4]): 6.2%
Compound recovery (Plasma [5]): 7.6%
SMILES: Cl.Nc1ccc(CCNC[C@H](O)c2ccccc2)cc1

Tmax [6]: 1 h
Cmax [7]: 371 ng/mL
AUC(0-inf) [8]: 2280 ng·h/mL
half-life [9]: 47.9 h
half-life [10]: 72.9 h
CL/F [11]: 1180 mL/min
Vd/F [12]: 4820 L
CL renal [13]: 295 mL/min
dose excreted at 408 h [14]: 25%
dose excreted at 48 h [15]: 18.4%
Compound recovery (Plasma [16]): 46.4%
Compound recovery (Plasma [17]): 30.9%
Compound recovery (Plasma [18]): 28.6%
Compound recovery (Plasma [19]): 31%
bioavailability [20]: 48.4%
bioavailability [21]: 75.7%
bioavailability [22]: 41.8%
bioavailability [23]: 64.6%
bioavailability [24]: 77.1%
bioavailability [25]: 23%
SMILES: Nc1nc(CC(=O)Nc2ccc(CCNC[C@H](O)c3ccccc3)cc2)cs1 [MIRABEGRON]

Compound recovery [1]: 2%
Compound recovery (Plasma [2]): Below limit of detection
Compound recovery (Plasma [3]): Below limit of detection
Compound recovery (Plasma [4]): Below limit of detection
Compound recovery (Plasma [5]): Below limit of detection
SMILES: Nc1ccc(CCNCC(O)c2ccccc2)cc1O[C@@H]1O[C@H](C(=O)O)[C@@H](O)[C@H](O)[C@H]1O (stereo not given in full)
